In ChEMBL document CHEMBL3867444, “Design and synthesis of new potent PTP1B inhibitors with the skeleton of 2-substituted imino-3-substituted-5-heteroarylidene-1,3-thiazolidine-4-one: Part I” (Eur J Med Chem, 2016):

Key:
[1] = molecular target: T1, Tyrosine-protein phosphatase non-receptor type 1 (Homo sapiens) (UniProt P18031); experiment: Inhibition of human recombinant GST-tagged PTP1B catalytic domain expressed in Escherichia coli BL21-[…] plus (DE3) at 20 ug/ml using pNPP as substrate relative to control
T1 sequence (whole entry): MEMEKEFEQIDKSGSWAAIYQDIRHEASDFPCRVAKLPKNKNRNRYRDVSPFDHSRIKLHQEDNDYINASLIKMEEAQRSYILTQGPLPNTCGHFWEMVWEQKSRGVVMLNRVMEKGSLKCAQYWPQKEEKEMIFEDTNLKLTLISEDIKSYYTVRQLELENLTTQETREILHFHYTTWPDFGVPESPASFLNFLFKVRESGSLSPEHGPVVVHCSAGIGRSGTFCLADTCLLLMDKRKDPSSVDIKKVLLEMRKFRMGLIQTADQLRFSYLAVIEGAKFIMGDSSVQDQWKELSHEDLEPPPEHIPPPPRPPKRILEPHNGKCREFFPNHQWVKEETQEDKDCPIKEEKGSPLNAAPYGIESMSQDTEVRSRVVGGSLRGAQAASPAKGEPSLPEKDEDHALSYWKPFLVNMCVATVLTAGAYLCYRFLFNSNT

[2] = molecular target: T2, Tyrosine-protein phosphatase non-receptor type 1 (Homo sapiens, UniProt P18031); experiment: Inhibition of human recombinant GST-tagged PTP1B catalytic domain expressed in Escherichia coli BL21-[…] plus (DE3) using pNPP as substrate
T2 sequence (P18031 whole entry): T1 sequence (whole entry)

[3] = molecular target: T3, M-phase inducer phosphatase 2 (Homo sapiens) (UniProt P30305); experiment: Inhibition of human recombinant GST-tagged CDC25B assessed as reduction in dephosphorylation of florigenic phosphatase substrate at 5 ug/ml preincubated for 1 hr followed by substrate addition measured after 1 hr by fluorescence assay relative to control
T3 sequence (whole entry): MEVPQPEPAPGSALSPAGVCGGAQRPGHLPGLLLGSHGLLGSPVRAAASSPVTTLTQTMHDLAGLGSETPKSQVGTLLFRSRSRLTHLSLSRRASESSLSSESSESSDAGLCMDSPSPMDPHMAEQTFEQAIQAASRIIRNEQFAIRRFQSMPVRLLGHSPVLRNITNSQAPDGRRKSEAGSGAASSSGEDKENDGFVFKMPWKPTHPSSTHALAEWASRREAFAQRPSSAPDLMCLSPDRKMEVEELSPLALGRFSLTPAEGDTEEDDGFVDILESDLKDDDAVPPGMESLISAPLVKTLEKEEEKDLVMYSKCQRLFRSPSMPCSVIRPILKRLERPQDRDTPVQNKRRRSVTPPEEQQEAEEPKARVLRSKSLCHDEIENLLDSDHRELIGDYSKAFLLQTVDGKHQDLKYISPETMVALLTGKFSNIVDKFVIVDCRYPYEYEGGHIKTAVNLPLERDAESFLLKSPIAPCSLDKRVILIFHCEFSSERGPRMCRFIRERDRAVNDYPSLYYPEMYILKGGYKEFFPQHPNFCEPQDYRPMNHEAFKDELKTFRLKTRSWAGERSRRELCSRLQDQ

[4] = molecular target: T1, Tyrosine-protein phosphatase non-receptor type 1 (Homo sapiens); experiment: Inhibition of human recombinant GST-tagged PTP1B catalytic domain expressed in Escherichia coli BL21-[…] plus (DE3) at 5 ug/ml using pNPP as substrate relative to control
[5] = molecular target: T4, M-phase inducer phosphatase 2 (Homo sapiens, UniProt P30305); experiment: Inhibition of human recombinant GST-tagged CDC25B assessed as reduction in dephosphorylation of florigenic phosphatase substrate preincubated for 1 hr followed by substrate addition measured after 1 hr by fluorescence assay
T4 sequence (P30305 whole entry): T3 sequence (whole entry)
Procedure, shortened: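 Purified GST-CDC25B fusion protein was preincubated with compound for 1 h, then fluorescein diphosphate (5mM) was added. Fluorescence was read within the linear range of the reaction after 1 h at room temperature. Na₃VO₄ served as positive control and DMSO as negative control.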

[6] = molecular target: T2, Tyrosine-protein phosphatase non-receptor type 1; experiment: Inhibition of PTP1B (unknown origin)

| Compound | inhibition [1] | IC50 [2] | inhibition [3] | inhibition [4] | IC50 [5] | IC50 [6] |
| --- | --- | --- | --- | --- | --- | --- |
| CC/N=C1\S/C(=C\c2ccc(OCCN(C)c3ccccn3)cc2)C(=O)N1CC | 42.1% |  |  |  |  |  |
| CCOC(=O)c1c(C)[nH]c(/C=C2\S/C(=N/O)N(C(C)C)C2=O)c1C | 95.8% |  | 80.2% | 49% | 5.83 µM |  |
| CC(C)N1C(=O)/C(=C/c2ccc(OCCN(C)c3ccccn3)cc2)S/C1=N\O | 67.5% |  | 98.5% | 19.3% | 2.47 µM |  |
| CCOC(=O)c1c(C)[nH]c(/C=C2\S/C(=N\c3ccc(OC)cc3)N(c3ccc(OC)cc3)C2=O)c1C | 98.7% |  | 76.5% | 47.7% | 2.74 µM |  |
| SODIUM ORTHOVANAD |  |  |  |  | 0.91 µM |  |
| CCOC(=O)c1c(C)[nH]c(/C=C2\S/C(=N\c3ccc(C)cc3)N(c3ccc(C)cc3)C2=O)c1C | 28.4% |  |  |  |  |  |
| Cc1cc(I)cc2c1NC(c1cccc(N)c1)C1CC=CC21 (stereo not given) |  |  |  |  |  | 7.5 µM |

The next lines start with the values.

| inhibition [1] | IC50 [2] | inhibition [3] | inhibition [4] | IC50 [5] | IC50 [6] | Compound |
| --- | --- | --- | --- | --- | --- | --- |
| 96.3% | 6.83 µM | 82.8% | 74.2% | 3.39 µM |  | CCOC(=O)c1c(C)[nH]c(/C=C2\S/C(=N\c3cccc(F)c3)N(c3cccc(F)c3)C2=O)c1C |
| 99.9% | 8.66 µM | 83.7% | 81.1% | 1.66 µM |  | CCOC(=O)c1c(C)[nH]c(/C=C2\S/C(=N\c3ccccc3)N(c3ccccc3)C2=O)c1C |
| 98.3% |  | 64.2% | 45% | 3.66 µM |  | CCOC(=O)c1c(C)[nH]c(/C=C2\S/C(=N\c3ccccc3F)N(c3ccccc3F)C2=O)c1C |
| 94.5% | 6.09 µM | 84.7% | 82.7% | 2.87 µM |  | CCOC(=O)c1c(C)[nH]c(/C=C2\S/C(=N\c3ccc(F)cc3)N(c3ccc(F)cc3)C2=O)c1C |
